The target of data set [1] is T1, Amine oxidase [flavin-containing] A (Homo sapiens, UniProt P21397).
T1 sequence (P21397 whole entry): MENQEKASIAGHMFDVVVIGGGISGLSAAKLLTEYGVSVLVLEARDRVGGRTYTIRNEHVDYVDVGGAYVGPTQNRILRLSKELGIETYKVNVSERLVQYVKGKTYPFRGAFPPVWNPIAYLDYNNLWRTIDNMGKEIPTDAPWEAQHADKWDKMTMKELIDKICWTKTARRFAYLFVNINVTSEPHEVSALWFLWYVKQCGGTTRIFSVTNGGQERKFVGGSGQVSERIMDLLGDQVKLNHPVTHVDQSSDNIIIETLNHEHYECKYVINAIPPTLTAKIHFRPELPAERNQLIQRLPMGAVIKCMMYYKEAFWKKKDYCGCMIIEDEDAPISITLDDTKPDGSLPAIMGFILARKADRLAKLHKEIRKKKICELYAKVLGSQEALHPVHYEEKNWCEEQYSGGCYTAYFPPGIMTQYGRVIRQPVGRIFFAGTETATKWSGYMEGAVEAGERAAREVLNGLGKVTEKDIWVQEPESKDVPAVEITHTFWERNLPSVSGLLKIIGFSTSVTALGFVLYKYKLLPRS
Description: Inhibition of recombinant human MAO-A expressed in baculovirus infected BTI insect cells using p-tyramine as substrate incubated for 30 mins by Amplex red reagent based fluorescence analysis.

For data set [2], the target named is T2, Amine oxidase [flavin-containing] B (Homo sapiens, UniProt P27338).
T2 sequence (P27338 whole entry): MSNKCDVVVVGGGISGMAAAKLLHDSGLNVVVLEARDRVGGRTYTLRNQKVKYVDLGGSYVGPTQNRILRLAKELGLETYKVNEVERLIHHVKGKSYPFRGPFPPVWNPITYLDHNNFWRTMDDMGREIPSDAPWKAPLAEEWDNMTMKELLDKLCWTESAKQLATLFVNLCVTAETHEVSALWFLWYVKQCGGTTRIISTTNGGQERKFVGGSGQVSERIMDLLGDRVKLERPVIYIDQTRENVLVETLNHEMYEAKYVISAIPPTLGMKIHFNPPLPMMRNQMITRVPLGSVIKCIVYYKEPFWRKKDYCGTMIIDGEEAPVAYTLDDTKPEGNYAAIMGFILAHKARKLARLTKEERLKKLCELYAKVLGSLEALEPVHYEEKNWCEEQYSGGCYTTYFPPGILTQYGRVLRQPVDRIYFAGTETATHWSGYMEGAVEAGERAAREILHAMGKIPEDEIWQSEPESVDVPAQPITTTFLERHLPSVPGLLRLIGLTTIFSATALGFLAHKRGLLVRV
Kind of data set: Inhibition of recombinant human MAO-B expressed in baculovirus infected BTI insect cells using p-tyramine as substrate incubated for 30 mins by Amplex red reagent based fluorescence analysis. It is filed as cell-based.

Data set [3] in a line: Selectivity index, ratio of Ki for inhibition of recombinant human MAO-A to Ki for inhibition of recombinant human MAO-B using p-tyramine as substrate.
The target in data set [4] is T1, Amine oxidase [flavin-containing] A. Description: Reversible inhibition of human MAO-A assessed as residual enzyme activity at 4 fold IC50 incubated for 15 mins and measured 24 hrs post dialysis by dialysis method relative to control. To be noted: 24.25 h, time 1455 min. Put shortly:
(§1)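 Dialysed (MWCO 12 000) at 4 °C for 24 h against 100 mM potassium phosphate pH 7.4, 5% sucrose, buffer changed twice. Dialysed and undialysed mixtures assayed together; residual activity from triplicates.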

Data set [5] shares this target. Description: Reversible inhibition of human MAO-A assessed as residual enzyme activity at 4 fold IC50 incubated for 15 mins and measured before dialysis by dialysis method relative to control. Put shortly:
as §1

The target of data set [6] is T2, Amine oxidase [flavin-containing] B. Kind of data set: Reversible inhibition of human MAO-B assessed as residual enzyme activity at 4 fold IC50 incubated for 15 mins and measured before dialysis relative to control. The procedure, abridged:
as §1

The target is the same in data set [7]. Description: Reversible inhibition of human MAO-B assessed as residual enzyme activity at 4 fold IC50 incubated for 15 mins and measured 24 hrs post dialysis relative to control. To be noted: 24.25 h, time 1455 min. The procedure, abridged: as §1
Data set [8] in a line: Cytotoxicity against human HepG2 cells assessed as cell viability at 7.5 uM incubated for 2 hrs by MTT assay relative to control. Format: cell-based. The note with it: read-out: Activity. The procedure, abridged: (§2)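 HepG2 human hepatoma cells; viability read by MTT assay, with 0.1% DMSO as vehicle control. Viability given as % of control, mean ± SEM (n = 3); p < 0.05 taken as significant.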

Data set [9] in a line: Cytotoxicity against human HepG2 cells assessed as cell viability at 15 uM incubated for 2 hrs by MTT assay relative to control. It is filed as cell-based. To be noted: read-out: Activity. The procedure, abridged: as §2
A short description of data set [10]: Cytotoxicity against human HepG2 cells assessed as cell viability at 30 uM incubated for 2 hrs by MTT assay relative to control. Format: cell-based. The note with it: read-out: Activity. The procedure, abridged: as §2
A short description of data set [11]: Permeability of compound in PBS/EtOH buffer (70:30) at 25 ug/ml incubated for 16 hrs by UV plate reader based PAMPA-BBB.

Turning to `Cc1ccc(C2CC(c3ccccc3)=NN2C(=O)Cn2c(=O)oc3ccc(Cl)cc32)cc1` (configuration not stated), the Ki in data set [1] turned out to be 0.04 µM; in [2], 8.55 µM. The Ratio Ki in data set [3] stood at 0.005.
On to `NCCNC(=O)c1ccc(Cl)cn1` [LAZABEMIDE], for which the Ki in [1] was above 250 µM. The Activity in data set [4] is 97%; in data set [5] it was 11%; in data set [6] it was 89%; in data set [7] it was 99%. In addition, the viability at 2 h, 7.5 µM in data set [8] came to 92.4%. In addition, the viability at 2 h, 15 µM in data set [9] amounted to 89.7%. For the same compound, the viability at 2 h, 30 µM in [10] amounted to 85.6%.
As to `COc1ccc(C2=NN(C(=O)Cn3c(=O)oc4ccc(Cl)cc43)C(c3cccc(OC)c3OC)C2)cc1` (configuration not stated), the Ki stood at 1.55 µM in data set [1] and 8000 µM in data set [2]. Further, in data set [3], the Ratio Ki was 1.94 10^-4No_unit.
For `COc1cccc(C2CC(c3ccc(C)cc3)=NN2C(=O)Cn2c(=O)oc3ccc(C)cc32)c1OC` (configuration not stated), in that order: 0.266 µM, 52 µM and 0.005.
Regarding `CCn1cc(C(=O)O)c(=O)c2cc(F)c(N3CCNC(C)C3)c(F)c21` (configuration not stated) [LOMEFLOXACIN], the Papp at 16 h, 25 ug/ml in [11] was 0.99 ×10⁻⁶ cm/s.
In the case of `COc1ccccc1C(/C=C/c1ccccc1Cl)=N/NC(=O)Cn1c(=O)oc2ccc(C)cc21`, the Ki in data set [1] was 0.011 µM; in data set [2], 16.6 µM. Further, the Ratio Ki in [3] was 6.65 10^-4No_unit.
For `Cc1ccc(C2=NN(C(=O)Cn3c(=O)oc4ccccc43)C(c3ccccc3)C2)cc1` (configuration not stated), in that order: 0.019 µM, 5.55 µM and 0.003.
For `COc1cccc(C2CC(c3ccc(C)cc3)=NN2C(=O)Cn2c(=O)oc3ccc(Cl)cc32)c1OC` (configuration not stated), in that order: 0.51 µM, 91.3 µM and 0.006.
On to `COc1cccc(C2CC(c3ccccc3)=NN2C(=O)Cn2c(=O)oc3ccc(Cl)cc32)c1` (configuration not stated), for which the Ki in [1] is 0.985 µM; in data set [2] it was 1 µM. Further, the Ratio Ki in [3] came out at 0.985.
Turning to `COc1ccc(C2=NN(C(=O)Cn3c(=O)oc4ccc(Cl)cc43)C(c3ccccc3Cl)C2)cc1` (configuration not stated), the figures for the Ki in [1] and in [2] were 0.065 µM and 25.6 µM, respectively. Further, the Ratio Ki in [3] turned out to be 0.003.
In [11], `NCCc1ccc(O)c(O)c1` [DOPAMINE] came in with an apparent permeability coefficient (Papp) at 16 h, 25 ug/ml of 0.32 ×10⁻⁶ cm/s.
For the compound `Cc1ccc(C2CC(c3ccccc3)=NN2C(=O)Cn2c(=O)oc3ccccc32)cc1` (configuration not stated), the Ki in data set [1] is 0.004 µM; in data set [2] it was 8.95 µM. In addition, in data set [3], the Ratio Ki was 0.000446.
For `Cc1ccc(C2=NN(C(=O)Cn3c(=O)oc4ccc(Cl)cc43)C(c3ccccc3)C2)cc1` (configuration not stated) the same measures were 0.02 µM, 55.6 µM and 3.6 10^-4No_unit.
For `COc1cccc(/C=C/C(=N\NC(=O)Cn2c(=O)oc3ccccc32)c2ccccc2)c1`, in that order: 0.001 µM, 8.9 µM and 1.12 10^-4No_unit.
For the compound `Cc1ccc(C2CC(c3ccccc3)=NN2C(=O)Cn2c(=O)oc3ccc(C)cc32)cc1` (configuration not stated), the results for the Ki in [1] and in data set [2] were 0.008 µM and 5.22 µM, respectively. The Ratio Ki in data set [3] came out at 0.002.
In the case of `COc1ccc(C2=NN(C(=O)Cn3c(=O)oc4ccc(C)cc43)C(c3ccccc3)C2)cc1` (configuration not stated), the values for the Ki in data set [1] and in data set [2] were 0.8 µM and 7.5 µM, respectively. The Ratio Ki in [3] came out at 0.107.
For `COc1ccccc1C1=NN(C(=O)Cn2c(=O)oc3ccc(Cl)cc32)C(c2ccccc2Cl)C1` (configuration not stated) the same measures were 0.05 µM, 11 µM and 0.005.
For `COc1ccc(C2=NN(C(=O)Cn3c(=O)oc4ccccc43)C(c3cccc(OC)c3OC)C2)cc1` (configuration not stated), in that order: 0.125 µM, 255 µM and 4.9 10^-4No_unit.
For `COc1ccc(C2=NN(C(=O)Cn3c(=O)oc4ccc(Cl)cc43)C(c3ccccc3)C2)cc1` (configuration not stated), in that order: 0.004 µM, 1.95 µM and 0.002.
Consider `COc1ccc(C2=NN(C(=O)Cn3c(=O)oc4ccccc43)C(c3ccccc3)C2)cc1` (configuration not stated), for which the results for the Ki in data set [1] and in data set [2] were 0.011 µM and 9 µM, respectively. Further, in data set [3], the Ratio Ki is 0.001.
For `COc1cccc(C2CC(c3ccc(C)cc3)=NN2C(=O)Cn2c(=O)oc3ccccc32)c1OC` (configuration not stated), in that order: 0.028 µM, 120 µM and 2.32 10^-4No_unit.
Consider `COc1ccccc1C(/C=C/c1ccccc1)=N/NC(=O)Cn1c(=O)oc2ccc(C)cc21`, for which the Ki amounted to 0.012 µM in [1] and 54 µM in [2]. Besides, the Ratio Ki in data set [3] is 2.22 10^-4No_unit.
For `COc1ccc(C2CC(c3ccccc3)=NN2C(=O)Cn2c(=O)oc3ccc(C)cc32)cc1OC` (configuration not stated) the same measures were 0.17 µM, 41.3 µM and 0.004.
As for `COc1ccccc1C1=NN(C(=O)Cn2c(=O)oc3ccc(C)cc32)C(c2ccccc2Cl)C1` (configuration not stated), the results for the Ki in [1] and in data set [2] were 0.308 µM and 15.9 µM, respectively. In addition, the Ratio Ki in data set [3] came out at 0.019.
For `COc1ccccc1C(/C=C/c1ccccc1Cl)=N/NC(=O)Cn1c(=O)oc2ccccc21`, in that order: 0.004 µM, 60 µM and 6.66 10^-5No_unit.
Consider `O=C(Cn1c(=O)oc2ccccc21)N/N=C(\C=C\c1ccccc1)c1ccccc1`, for which the Ki in [1] was 0.001 µM; in data set [2], 19 µM. Besides, in data set [3], the Ratio Ki is 5.26 10^-5No_unit.
For `COc1cccc(C2CC(c3ccccc3)=NN2C(=O)Cn2c(=O)oc3ccc(C)cc32)c1` (configuration not stated), in that order: 0.005 µM, 21.3 µM and 2.35 10^-4No_unit.
For `COc1cccc(C2=NN(C(=O)Cn3c(=O)oc4ccccc43)C(c3ccccc3Cl)C2)c1` (configuration not stated) the same measures were 0.06 µM, 7.5 µM and 0.008.
For `COc1ccc(C2=NN(C(=O)Cn3c(=O)oc4ccc(C)cc43)C(c3ccccc3Cl)C2)cc1` (configuration not stated) the same measures were 0.018 µM, 0.4 µM and 0.045.
In the case of `Cc1ccc(C2=NN(C(=O)Cn3c(=O)oc4ccc(C)cc43)C(c3ccccc3)C2)cc1` (configuration not stated), the Ki in data set [1] was found to be 0.05 µM; in data set [2], 29 µM. The Ratio Ki in data set [3] was determined as 0.002.
For `COc1ccc(C(/C=C/c2ccccc2Cl)=N/NC(=O)Cn2c(=O)oc3ccccc32)cc1`, in that order: 0.001 µM, 35 µM and 3.43 10^-5No_unit.
For `COc1ccc(C2CC(c3ccccc3)=NN2C(=O)Cn2c(=O)oc3ccc(Cl)cc32)cc1OC` (configuration not stated), in that order: 3 µM, 50.2 µM and 0.06.
For `COc1cccc(C2=NN(C(=O)Cn3c(=O)oc4ccc(C)cc43)C(c3ccccc3Cl)C2)c1` (configuration not stated) the same measures were 0.011 µM, 24.3 µM and 4.52 10^-4No_unit.
Take `C[C@]12CC[C@@H]3c4ccc(O)cc4CC[C@H]3[C@@H]1CC[C@@H]2O` [ESTRADIOL]: in data set [11], the Papp at 16 h, 25 ug/ml came out at 9.99 ×10⁻⁶ cm/s.
Regarding `COc1ccccc1C1=NN(C(=O)Cn2c(=O)oc3ccccc32)C(c2ccccc2Cl)C1` (configuration not stated), the Ki came to 0.013 µM in [1] and 1.15 µM in [2]. Further, in data set [3], the Ratio Ki was determined as 0.011.
For `COc1cccc(C2=NN(C(=O)Cn3c(=O)oc4ccc(Cl)cc43)C(c3ccccc3Cl)C2)c1` (configuration not stated) the same measures were 0.12 µM, 2.55 µM and 0.05.
